Activity calls are given as the source filed them.
Key:
[1] = molecular target: Kappa-type opioid receptor (Homo sapiens) (UniProt P41145); assay: Inhibition of kappa opioid receptor at 10 uM
Method in brief: (§1)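 Radioligand displacement at a contract lab across a panel of 50 receptors, ion channels and transporters, single test concentration 10 μM; loss of specific ligand binding reported as percent, with >50% decrease counted as significant.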

[2] = molecular target: D(1A) dopamine receptor (Homo sapiens) (UniProt P21728); assay: Inhibition of dopamine D1 receptor at 10 uM; method in brief: as §1
[3] = Metabolic stability in mouse liver microsomes; type: ADME, Microsome
Method in brief: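 Pooled female liver microsomes at 0.5 mg/ml in 0.1 M potassium phosphate pH 7.4, 3 mM MgCl2, 1 mM EDTA, with NADPH regenerating system (1 mM NADP+, 5 mM glucose-6-phosphate, 1 U/ml G6PDH). Preincubated 10 min at 37°C, then compound added to 1 μM final. Time points quenched with 3 volumes acetonitrile plus internal standard; parent quantified by LC/MS; half-life reported.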

[4] = Elimination half life in Sprague-Dawley rat at 50 mg/kg, po; type: ADME, organism-based; design: dose 50 mg/kg, route oral; details: in vivo, read-out: beta t1/2
Method in brief: (§2)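 50 mg/kg by oral gavage in 3% EtOH-7% Tween 80-90% normal saline to groups of three females (BALB/c mice, 8–10 weeks, tail bleed; Sprague-Dawley rats, 10–12 weeks, saphenous vein). Plasma extracted with acetonitrile/internal standard, LC/MS; means of three animals. Oral elimination half-life depends on absorption rate as well as elimination.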

[5] = Permeability from apical to basolateral side in human Caco-2 cells; type: ADME, cell-based; details: read-out: permeability
[6] = molecular target: 5-hydroxytryptamine receptor 1B (Homo sapiens) (UniProt P28222); assay: Inhibition of 5HT1B receptor at 10 uM
Method in brief: (§3)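 Radioligand displacement screen by a contractor across 50 receptors, ion channels and transporters, test compound at 10 μM; decrease in specific ligand binding expressed as percentage, with >50% decrease taken as significant.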

[7] = Inhibition of SKCa channel at 10 uM
Method in brief: (§4)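 Radioligand displacement screen at a 10 μM test concentration, run by a contract lab across a panel of 50 receptors, pharmacologically active ion channels and transporters. The read-out is the decrease in specific radiolabeled ligand binding, expressed as a percentage. A decrease above 50% was considered significant.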

[8] = molecular target: Adenosine receptor A1 (Homo sapiens) (UniProt P30542); assay: Inhibition of adenosine A1 receptor at 10 uM; method in brief: as §3
[9] = Inhibition of somatostatin receptor at 10 uM; method in brief: as §4
[10] = Elimination half life in BALB/c mouse at 50 mg/kg, po; type: ADME, organism-based; design: dose 50 mg/kg, route oral; details: in vivo, read-out: beta t1/2; method in brief: as §2
[11] = molecular target: Muscarinic acetylcholine receptor M2 (Homo sapiens) (UniProt P08172); assay: Inhibition of muscarinic M2 receptor at 10 uM; method in brief: as §1
[12] = Elimination half life in Sprague-Dawley rat at 2 mg/kg, iv; type: ADME, organism-based; design: dose 2 mg/kg, route intravenous; details: in vivo, read-out: beta t1/2
Method in brief: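 Three female Sprague-Dawley rats per group (10–12 weeks), jugular-vein catheterized; 2 mg/kg in 3% EtOH-7% Tween 80-90% normal saline given through the catheter. Plasma drawn from the catheter at set times, acetonitrile extraction with internal standard, LC/MS quantification.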

[13] = Inhibition of Potassium channel at 10 uM; method in brief: as §4
[14] = molecular target: C-C chemokine receptor type 1 (Homo sapiens) (UniProt P32246); assay: Inhibition of CCR1 receptor at 10 uM; method in brief: as §3
[15] = Inhibition of Plasmodium falciparum protein farnesyltransferase by SPA method
[16] = molecular target: Sodium-dependent noradrenaline transporter (Homo sapiens) (UniProt P23975); assay: Inhibition of NET at 10 uM; method in brief: as §3
[17] = tested on: Rattus norvegicus; assay: Toxicity in Plasmodium berghei NK65 infected Sprague-Dawley rat assessed as effect on glucose levels at 50 mg/kg, perorally administered every 8 hrs for 3 days; type: organism-based; design: dose 50 mg/kg, route oral; details: in vivo, po
Method in brief: (§5)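 Female Sprague-Dawley rats, 10-12 weeks, n = 3 per schedule. Dosed 50 mg/kg by oral gavage every 8 h or every 12 h for 72 h. At the end of dosing, blood was sent to a clinical laboratory for complete blood counts, white cell differentials, electrolytes, glucose, renal function, liver enzymes and cholesterol.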

[18] = tested on: Rattus norvegicus; assay: Toxicity in Plasmodium berghei NK65 infected Sprague-Dawley rat assessed as effect on electrolyte levels at 50 mg/kg, perorally administered every 12 hrs for 3 days; type: organism-based; design: dose 50 mg/kg, route oral; details: in vivo, po; method in brief: as §5
[19] = Inhibition of Sodium channel site 2 at 10 uM; method in brief: as §4
[20] = tested on: Salmonella typhimurium; assay: Genotoxicity in Salmonella enterica serovar Typhimurium TA98 assessed as increase in number of revertants in presence of rat liver S9 fraction by Ames test; type: toxicity, organism-based; details: salmonella enterica subsp. enterica serovar typhimurium
Method in brief: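 Liquid-culture Ames assay run by a contractor: S. Typhimurium TA98 and TA100 exposed for 96 h in histidine-free medium, with and without rat liver S9, at 5, 10, 50 and 100 μM (plus higher concentrations); growth read spectrophotometrically by pH-indicator colour change. Parallel bacterial cytotoxicity assay at same concentrations.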

[21] = molecular target: B2 bradykinin receptor (Homo sapiens) (UniProt P30411); assay: Inhibition of bradykinin B2 receptor at 10 uM; method in brief: as §1
[22] = molecular target: C-X-C chemokine receptor type 2 (Homo sapiens) (UniProt P25025); assay: Inhibition of CXCR2 receptor at 10 uM; method in brief: as §3
[23] = Inhibition of L-type calcium channel at verapamil site at 10 uM; method in brief: as §4
[24] = tested on: Salmonella typhimurium; assay: Toxicity against Salmonella enterica serovar Typhimurium TA100; type: organism-based, Salmonella enterica subsp. enterica serovar Typhimurium; details: in vivo
Method in brief: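 Ames fluctuation test in S. Typhimurium TA98 (frameshift) and TA100 (base substitution), with and without rat liver S9. Tested at 5, 10, 50 and 100 μM plus higher concentrations, 48 wells each, in histidine-free liquid medium for 96 h. Growth read spectrophotometrically by pH-indicator color change. Bacterial cytotoxicity assayed in parallel at the same concentrations.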

[25] = tested on: Plasmodium falciparum; assay: Antiplasmodial activity against Plasmodium falciparum by [3H]hypoxanthine uptake; type: functional; details: read-out: ED50 (the source's name)
Method in brief: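 Asynchronous P. falciparum (3D7 or K1) in RPMI 1640 with 20% heat-inactivated human A+ plasma, 0.5% parasitemia and 0.5% hematocrit; compound serially diluted, top final 5 μM, 48 h at 37°C under 5% CO2/5% O2/90% N2, then [8-3H]hypoxanthine 0.3 μCi added for 24 h.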

Chain of D(1A) dopamine receptor (Homo sapiens) (P21728 whole entry): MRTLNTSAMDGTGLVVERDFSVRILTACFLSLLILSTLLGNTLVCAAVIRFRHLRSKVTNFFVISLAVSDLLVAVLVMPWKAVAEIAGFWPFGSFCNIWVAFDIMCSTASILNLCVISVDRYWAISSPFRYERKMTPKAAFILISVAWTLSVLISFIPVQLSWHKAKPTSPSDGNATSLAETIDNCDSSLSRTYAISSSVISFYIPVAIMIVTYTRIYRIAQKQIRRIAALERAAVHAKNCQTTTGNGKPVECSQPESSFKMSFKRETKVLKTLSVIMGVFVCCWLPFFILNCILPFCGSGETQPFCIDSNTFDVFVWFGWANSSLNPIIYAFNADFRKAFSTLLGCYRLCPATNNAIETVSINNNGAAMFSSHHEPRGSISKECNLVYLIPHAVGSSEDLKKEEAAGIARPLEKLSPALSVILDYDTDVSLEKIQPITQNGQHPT
Chain of B2 bradykinin receptor (Homo sapiens) (P30411 whole entry): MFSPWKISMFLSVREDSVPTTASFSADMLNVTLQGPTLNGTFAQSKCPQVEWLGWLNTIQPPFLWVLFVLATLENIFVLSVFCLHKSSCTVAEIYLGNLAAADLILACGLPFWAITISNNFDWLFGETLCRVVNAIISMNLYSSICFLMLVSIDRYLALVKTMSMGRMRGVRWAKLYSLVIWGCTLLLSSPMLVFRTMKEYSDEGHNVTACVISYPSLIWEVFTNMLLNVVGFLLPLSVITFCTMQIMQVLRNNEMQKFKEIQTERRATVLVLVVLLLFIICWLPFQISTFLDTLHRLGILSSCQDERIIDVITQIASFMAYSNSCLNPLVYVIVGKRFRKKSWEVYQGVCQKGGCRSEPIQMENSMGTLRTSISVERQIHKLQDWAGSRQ
Chain of C-X-C chemokine receptor type 2 (Homo sapiens) (P25025 whole entry): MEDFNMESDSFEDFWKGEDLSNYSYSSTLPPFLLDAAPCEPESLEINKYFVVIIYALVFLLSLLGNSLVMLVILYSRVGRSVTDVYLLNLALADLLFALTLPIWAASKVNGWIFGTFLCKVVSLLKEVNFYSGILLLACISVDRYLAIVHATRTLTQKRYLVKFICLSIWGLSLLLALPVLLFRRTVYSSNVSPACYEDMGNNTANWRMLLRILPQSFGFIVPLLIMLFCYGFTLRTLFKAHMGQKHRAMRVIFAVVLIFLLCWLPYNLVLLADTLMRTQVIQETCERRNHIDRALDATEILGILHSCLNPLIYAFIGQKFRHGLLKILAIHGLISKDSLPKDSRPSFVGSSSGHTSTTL
Chain of 5-hydroxytryptamine receptor 1B (Homo sapiens) (P28222 whole entry): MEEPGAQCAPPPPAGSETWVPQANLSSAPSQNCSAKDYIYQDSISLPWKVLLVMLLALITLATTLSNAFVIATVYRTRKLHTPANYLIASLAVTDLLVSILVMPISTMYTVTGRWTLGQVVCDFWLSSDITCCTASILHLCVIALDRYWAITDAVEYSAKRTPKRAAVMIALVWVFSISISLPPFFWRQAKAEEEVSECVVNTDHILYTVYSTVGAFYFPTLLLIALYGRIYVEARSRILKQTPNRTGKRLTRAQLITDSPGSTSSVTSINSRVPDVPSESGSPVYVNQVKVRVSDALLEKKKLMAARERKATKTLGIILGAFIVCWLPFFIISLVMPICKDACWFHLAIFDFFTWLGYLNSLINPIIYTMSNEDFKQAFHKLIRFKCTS
Chain of Muscarinic acetylcholine receptor M2 (Homo sapiens) (P08172 whole entry): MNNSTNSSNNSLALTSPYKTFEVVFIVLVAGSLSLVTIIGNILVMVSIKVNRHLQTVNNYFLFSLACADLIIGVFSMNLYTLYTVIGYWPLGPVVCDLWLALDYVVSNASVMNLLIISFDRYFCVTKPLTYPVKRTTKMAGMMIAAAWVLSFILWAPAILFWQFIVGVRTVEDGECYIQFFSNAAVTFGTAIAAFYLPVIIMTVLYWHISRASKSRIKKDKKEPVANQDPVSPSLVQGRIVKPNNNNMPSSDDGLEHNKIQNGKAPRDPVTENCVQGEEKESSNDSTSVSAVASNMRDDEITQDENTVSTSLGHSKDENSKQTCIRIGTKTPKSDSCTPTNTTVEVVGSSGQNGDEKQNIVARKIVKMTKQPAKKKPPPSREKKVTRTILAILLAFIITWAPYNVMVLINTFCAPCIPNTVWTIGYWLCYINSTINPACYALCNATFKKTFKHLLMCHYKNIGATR
Chain of C-C chemokine receptor type 1 (Homo sapiens) (P32246 whole entry): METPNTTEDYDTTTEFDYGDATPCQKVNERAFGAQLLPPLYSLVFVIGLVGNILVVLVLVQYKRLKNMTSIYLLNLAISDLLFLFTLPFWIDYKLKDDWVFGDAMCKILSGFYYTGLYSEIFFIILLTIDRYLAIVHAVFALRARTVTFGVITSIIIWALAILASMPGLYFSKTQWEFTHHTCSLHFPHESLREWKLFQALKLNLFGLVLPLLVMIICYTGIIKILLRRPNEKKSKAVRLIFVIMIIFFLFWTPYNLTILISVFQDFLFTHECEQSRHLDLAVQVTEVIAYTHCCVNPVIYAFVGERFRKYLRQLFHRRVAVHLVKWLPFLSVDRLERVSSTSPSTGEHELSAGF
Chain of Adenosine receptor A1 (Homo sapiens) (P30542 whole entry): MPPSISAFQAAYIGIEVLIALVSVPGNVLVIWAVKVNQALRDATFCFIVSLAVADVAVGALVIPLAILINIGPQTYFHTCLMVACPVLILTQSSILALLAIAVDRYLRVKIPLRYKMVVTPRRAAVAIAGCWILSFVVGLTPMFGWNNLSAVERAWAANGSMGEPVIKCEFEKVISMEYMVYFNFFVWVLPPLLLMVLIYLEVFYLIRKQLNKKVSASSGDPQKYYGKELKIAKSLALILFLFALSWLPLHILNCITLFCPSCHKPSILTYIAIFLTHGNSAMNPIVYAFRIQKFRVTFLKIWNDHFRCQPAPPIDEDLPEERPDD
Chain of Kappa-type opioid receptor (Homo sapiens) (P41145 whole entry): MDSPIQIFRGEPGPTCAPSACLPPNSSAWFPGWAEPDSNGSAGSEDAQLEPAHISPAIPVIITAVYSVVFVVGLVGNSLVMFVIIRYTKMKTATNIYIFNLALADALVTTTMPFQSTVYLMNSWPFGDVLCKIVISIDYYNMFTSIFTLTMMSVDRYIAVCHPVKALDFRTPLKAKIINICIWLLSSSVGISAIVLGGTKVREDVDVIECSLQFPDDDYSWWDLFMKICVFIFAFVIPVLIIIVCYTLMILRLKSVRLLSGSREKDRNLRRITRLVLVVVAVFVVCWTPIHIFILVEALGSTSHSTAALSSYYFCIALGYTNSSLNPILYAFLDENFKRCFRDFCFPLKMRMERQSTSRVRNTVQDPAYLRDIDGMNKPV
Chain of Sodium-dependent noradrenaline transporter (Homo sapiens) (P23975 whole entry): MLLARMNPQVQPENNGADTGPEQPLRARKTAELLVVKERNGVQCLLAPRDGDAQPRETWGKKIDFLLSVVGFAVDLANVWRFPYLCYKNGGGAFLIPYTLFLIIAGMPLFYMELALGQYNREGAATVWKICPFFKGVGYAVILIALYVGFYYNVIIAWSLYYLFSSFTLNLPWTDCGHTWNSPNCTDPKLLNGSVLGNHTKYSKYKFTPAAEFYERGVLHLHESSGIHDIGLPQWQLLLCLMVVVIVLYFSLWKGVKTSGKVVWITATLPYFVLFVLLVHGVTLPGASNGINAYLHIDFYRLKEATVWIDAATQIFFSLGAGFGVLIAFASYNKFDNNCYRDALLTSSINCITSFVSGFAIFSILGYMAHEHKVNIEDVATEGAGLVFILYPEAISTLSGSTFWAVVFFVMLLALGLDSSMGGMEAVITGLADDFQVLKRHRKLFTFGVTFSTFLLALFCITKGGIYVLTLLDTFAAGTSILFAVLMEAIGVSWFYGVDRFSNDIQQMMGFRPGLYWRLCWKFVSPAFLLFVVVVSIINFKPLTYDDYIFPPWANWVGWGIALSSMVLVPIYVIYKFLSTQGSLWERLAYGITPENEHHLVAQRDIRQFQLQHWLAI

## COC(=O)N1CCC(CN(C2Cc3cc(C#N)ccc3N(Cc3cncn3C)C2)S(=O)(=O)c2ccccn2)CC1 (stereo not given)
[1]
  inhibition: inactive
[2]
  inhibition: inactive
[3]
  half-life: 5.8 min
[4]
  half-life: 41 min
[5]
  Papp A→B: 1.1 ×10⁻⁶ cm/s
[6]
  inhibition: inactive
[7]
  inhibition: inactive
[8]
  inhibition: inactive
[9]
  inhibition: inactive
[10]
  half-life: 18 min
[11]
  inhibition: 77%
[12]
  half-life: 17 min
[13]
  inhibition: inactive
[14]
  inhibition: inactive
[15]
  IC50: 0.58 nM
[16]
  inhibition: inactive
[17]
  Activity: Non-toxic
[18]
  Activity: Non-toxic
[19]
  inhibition: inactive
[20]
  Activity: Non-toxic
[21]
  inhibition: inactive
[22]
  inhibition: inactive
[23]
  inhibition: inactive
[24]
  Activity: Non-toxic
[25]
  EC50: 18 nM
